Assay results as given in ChEMBL document CHEMBL1165943, “Design and synthesis of new anticancer pyrimidines with multiple-kinase inhibitory effect” (Bioorg Med Chem, 2010).

Columns and labels:
SF-268 = experiment: Cytotoxicity against human SF268 cells assessed as cell growth at 1 uM after 48 hrs by sulforhodamine B assay; format: functional; conditions: SF-268, 48 h, read-out: Activity
786-0 = experiment: Cytotoxicity against human 786-0 cells assessed as cell growth at 10 uM after 48 hrs by sulforhodamine B assay; format: functional; conditions: 786-0, 48 h, read-out: Activity
Summary of the method: (§1)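 Cells grown in RPMI 1640 with 5% FBS and 2 mM L-glutamine, seeded at 5,000–40,000 cells/well by doubling time. Time-zero plates TCA-fixed after 24 h. Five concentrations (10-fold or half-log dilutions from DMSO stock) added; 48 h at 37 °C, 5% CO2. Cold TCA fixation (final 10%, 60 min, 4 °C), 0.4% SRB stain, dye solubilized in 10 mM trizma base, A515.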

A498 = experiment: Cytotoxicity against human A498 cells assessed as cell growth at 0.001 uM after 48 hrs by sulforhodamine B assay; format: functional; conditions: A498, 48 h, read-out: Activity; summary of the method: as §1
OVCAR-3 = experiment: Cytotoxicity against human OVCAR-3 cells assessed as cell growth at 10 uM after 48 hrs by sulforhodamine B assay; format: functional; conditions: OVCAR-3, 48 h, read-out: Activity
SNB-19 [1] = experiment: Cytotoxicity against human SNB19 cells assessed as cell growth at 10 uM after 48 hrs by sulforhodamine B assay; format: functional; conditions: SNB-19, 48 h, read-out: Activity
OVCAR-8 = experiment: Cytotoxicity against human OVCAR8 cells assessed as cell growth at 10 uM after 48 hrs by sulforhodamine B assay; format: functional; conditions: OVCAR-8, 48 h, read-out: Activity
NCI-H322M [2] = experiment: Cytotoxicity against human NCI-H322M cells assessed as cell growth at 0.01 uM after 48 hrs by sulforhodamine B assay; format: functional; conditions: read-out: Activity
NCI-H460 = experiment: Cytotoxicity against human NCI-H460 cells assessed as cell growth at 1 uM after 48 hrs by sulforhodamine B assay; format: functional; conditions: NCI-H460, 48 h, read-out: Activity
OVCAR-4 [3] = experiment: Cytotoxicity against human OVCAR4 cells assessed as cell growth at 10 uM after 48 hrs by sulforhodamine B assay; format: functional; conditions: OVCAR-4, 48 h, read-out: Activity
MDA-MB-468 [4] = experiment: Cytotoxicity against human MDA-MB-468 cells assessed as cell growth at 0.01 uM after 48 hrs by sulforhodamine B assay; format: functional; conditions: MDA-MB-468, 48 h, read-out: Activity
MDA-MB-468 [5] = experiment: Cytotoxicity against human MDA-MB-468 cells assessed as cell growth at 1 uM after 48 hrs by sulforhodamine B assay; format: functional; conditions: MDA-MB-468, 48 h, read-out: Activity
HCT-116 [6] = experiment: Cytotoxicity against human HCT116 cells assessed as cell growth at 0.01 uM after 48 hrs by sulforhodamine B assay; format: functional; conditions: HCT-116, 48 h, read-out: Activity
SK-OV-3 = experiment: Cytotoxicity against human SKOV3 cells assessed as cell growth at 1 uM after 48 hrs by sulforhodamine B assay; format: functional; conditions: SK-OV-3, 48 h, read-out: Activity
NCI-H23 = experiment: Growth inhibition of human NCI-H23 cells after 48 hrs by sulforhodamine B assay; format: functional, cell-based; conditions: NCI-H23, 48 h; for CC50: read-out: LC50 (the source's name)
Summary of the method: (§2)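 Cells grown in RPMI 1640 with 5% FBS and 2 mM L-glutamine, seeded at 5,000–40,000 cells/well according to doubling time. After 24 h, time-zero plates are TCA-fixed. Five concentrations (10-fold or ½log dilutions, DMSO stocks) are applied for 48 h at 37 °C, 5% CO₂. Cells are TCA-fixed, SRB-stained and read at 515 nm. IC₅₀ is taken from [(Ti−Tz)/(C−Tz)]×100 = 50.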

NCI/ADR-RES = experiment: Growth inhibition of human NCI/ADR-RES cells after 48 hrs by sulforhodamine B assay; format: functional, cell-based; conditions: for CC50: read-out: LC50 (the source's name); summary of the method: as §2
UO-31 = experiment: Growth inhibition of human UO31 cells after 48 hrs by sulforhodamine B assay; format: functional, cell-based; conditions: UO-31, 48 h; for CC50: read-out: LC50 (the source's name); summary of the method: as §2
NCI-H322M [7] = experiment: Growth inhibition of human NCI-H322M cells after 48 hrs by sulforhodamine B assay; format: functional, cell-based; conditions: for CC50: read-out: LC50 (the source's name); summary of the method: as §2
MDA-MB-468 [8] = experiment: Cytotoxicity against human MDA-MB-468 cells assessed as cell growth at 10 uM after 48 hrs by sulforhodamine B assay; format: functional; conditions: MDA-MB-468, 48 h, read-out: Activity
K562 [9] = experiment: Cytotoxicity against human K562 cells assessed as cell growth at 0.01 uM after 48 hrs by sulforhodamine B assay; format: functional; conditions: K562, 48 h, read-out: Activity
K562 [10] = experiment: Cytotoxicity against human K562 cells assessed as cell growth at 100 nM after 48 hrs by sulforhodamine B assay; format: functional; conditions: K562, 48 h, read-out: Activity
TK-10 = experiment: Cytotoxicity against human TK10 cells assessed as cell growth at 10 uM after 48 hrs by sulforhodamine B assay; format: functional; conditions: TK-10, 48 h, read-out: Activity
NCI-H522 = experiment: Cytotoxicity against human NCI-H522 cells assessed as cell growth at 0.001 uM after 48 hrs by sulforhodamine B assay; format: functional; conditions: NCI-H522, 48 h, read-out: Activity
OVCAR-4 [11] = experiment: Growth inhibition of human OVCAR4 cells after 48 hrs by sulforhodamine B assay; format: functional, cell-based; conditions: for CC50: read-out: LC50 (the source's name); summary of the method: as §2
HCT-116 [12] = experiment: Cytotoxicity against human HCT116 cells assessed as cell growth at 100 nM after 48 hrs by sulforhodamine B assay; format: functional; conditions: HCT-116, 48 h, read-out: Activity
DU-145 = experiment: Cytotoxicity against human DU145 cells assessed as cell growth at 100 nM after 48 hrs by sulforhodamine B assay; format: functional; conditions: DU-145, 48 h, read-out: Activity
UACC-257 = experiment: Cytotoxicity against human UACC257 cells assessed as cell growth at 1 uM after 48 hrs by sulforhodamine B assay; format: functional; conditions: UACC-257, 48 h, read-out: Activity
SNB-19 [13] = experiment: Cytotoxicity against human SNB19 cells assessed as cell growth at 0.001 uM after 48 hrs by sulforhodamine B assay; format: functional; conditions: SNB-19, 48 h, read-out: Activity
SN12C = experiment: Cytotoxicity against human SN12C cells assessed as cell growth at 0.01 uM after 48 hrs by sulforhodamine B assay; format: functional; conditions: read-out: Activity
KM12 = experiment: Cytotoxicity against human KM12 cells assessed as cell growth at 10 uM after 48 hrs by sulforhodamine B assay; format: functional; conditions: KM12, 48 h, read-out: Activity
[14] = Homo sapiens, NCI/ADR-RES, 48 h

CC(=O)Nc1cccc(-c2ccc(-c3ccnc(NC(=O)Nc4cc(C(F)(F)F)cc(C(F)(F)F)c4)n3)cn2)c1.Cl
growth at 1 µM (SF-268): 31%
growth at 10 µM (786-0): 100%
growth at 0.001 µM (A498): 95%
growth at 10 µM (OVCAR-3): 100%
growth at 10 µM (SNB-19 [1]): -88%
growth at 10 µM (OVCAR-8): -84%
growth at 0.01 µM (NCI-H322M [2]): 88%
growth at 1 µM (NCI-H460): -14%
growth at 10 µM (OVCAR-4 [3]): -87%
growth at 0.01 µM (MDA-MB-468 [4]): 86%
growth at 1 µM (MDA-MB-468 [5]): -79%
growth at 0.01 µM (HCT-116 [6]): 85%
growth at 1 µM (SK-OV-3): 65%
GI50 (NCI-H23): 2.24 µM
IC50 (NCI-H23): 2.24 µM
TGI (NCI-H23): 6.94 µM
CC50 (NCI-H23): 43.8 µM
GI50 (NCI/ADR-RES; [14]): 3.66 µM
TGI (NCI/ADR-RES; [14]): 47.4 µM
IC50 (NCI/ADR-RES; Homo sapiens, NCI/ADR-RES, 48 h, read-out: IC50): 3.66 µM
CC50 (NCI/ADR-RES; [14]): > 100 µM
GI50 (UO-31): 5.51 µM
IC50 (UO-31): 5.51 µM
TGI (UO-31): 23.2 µM
CC50 (UO-31): 61.7 µM
GI50 (NCI-H322M [7]): 2.17 µM
IC50 (NCI-H322M [7]): 2.17 µM
TGI (NCI-H322M [7]): 14.6 µM
CC50 (NCI-H322M [7]): 68.8 µM
growth at 10 µM (MDA-MB-468 [8]): 100%
growth at 0.01 µM (K562 [9]): 32%
growth at 0.1 µM (K562 [10]): 69%
growth at 10 µM (TK-10): -54%
growth at 0.001 µM (NCI-H522): 86%
GI50 (OVCAR-4 [11]; Homo sapiens, OVCAR-4, 48 h): 1.57 µM
TGI (OVCAR-4 [11]; Homo sapiens, OVCAR-4, 48 h): 11.1 µM
IC50 (OVCAR-4 [11]; Homo sapiens, OVCAR-4, 48 h, read-out: IC50): 1.57 µM
CC50 (OVCAR-4 [11]; Homo sapiens, OVCAR-4, 48 h): 39 µM
growth at 0.1 µM (HCT-116 [12]): 72%
growth at 0.1 µM (DU-145): 102%
growth at 1 µM (UACC-257): -45%
growth at 0.001 µM (SNB-19 [13]): 95%
growth at 0.01 µM (SN12C): 96%
growth at 10 µM (KM12): 100%

CC(=O)c1ccccc1-c1ccc(-c2ccnc(NC(=O)Nc3cc(N4CCOCC4)cc(C(F)(F)F)c3)n2)cn1
growth at 1 µM (SF-268): 60%
growth at 10 µM (786-0): 10%
growth at 0.001 µM (A498): 85%
growth at 10 µM (OVCAR-3): 51%
growth at 10 µM (SNB-19 [1]): 26%
growth at 10 µM (OVCAR-8): 53%
growth at 0.01 µM (NCI-H322M [2]): 108%
growth at 1 µM (NCI-H460): 61%
growth at 10 µM (OVCAR-4 [3]): 91%
growth at 0.01 µM (MDA-MB-468 [4]): 105%
growth at 1 µM (MDA-MB-468 [5]): 109%
growth at 0.01 µM (HCT-116 [6]): 95%
growth at 1 µM (SK-OV-3): 48%
GI50 (NCI-H23): 2.95 µM
IC50 (NCI-H23): > 100 µM
TGI (NCI-H23): > 100 µM
CC50 (NCI-H23): > 100 µM
TGI (NCI/ADR-RES; [14]): > 100 µM
CC50 (NCI/ADR-RES; [14]): > 100 µM
IC50 (NCI/ADR-RES; nci/adr-res): Not Active
GI50 (UO-31): > 5.46 µM
IC50 (UO-31): > 100 µM
TGI (UO-31): > 100 µM
CC50 (UO-31): > 100 µM
GI50 (NCI-H322M [7]): > 100 µM
IC50 (NCI-H322M [7]): > 100 µM
TGI (NCI-H322M [7]): > 100 µM
CC50 (NCI-H322M [7]): > 100 µM
growth at 10 µM (MDA-MB-468 [8]): 65%
growth at 0.01 µM (K562 [9]): 75%
growth at 0.1 µM (K562 [10]): 69%
growth at 10 µM (TK-10): 27%
growth at 0.001 µM (NCI-H522): 91%
TGI (OVCAR-4 [11]; Homo sapiens, OVCAR-4, 48 h): > 100 µM
CC50 (OVCAR-4 [11]; Homo sapiens, OVCAR-4, 48 h): > 100 µM
IC50 (OVCAR-4 [11]; ovcar-4): Not Active
growth at 0.1 µM (HCT-116 [12]): 86%
growth at 0.1 µM (DU-145): 77%
growth at 1 µM (UACC-257): 66%
growth at 0.001 µM (SNB-19 [13]): 98%
growth at 0.01 µM (SN12C): 88%
growth at 10 µM (KM12): 82%
